Experimental data published in ChEMBL document CHEMBL1140019, “Primary amides as selective inhibitors of cathepsin K” (Bioorg Med Chem Lett, 2007).

Experiments:
[1] = target: Cathepsin K (Homo sapiens, UniProt P43235); assay: Inhibition of humanized rabbit cathepsin K
Outline: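 IC50 was measured against the humanized rabbit enzyme and is the mean of at least four independent titrations, reported with SEM.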

[2] = target: Cathepsin B (Homo sapiens, UniProt P07858); assay: Inhibition of human cathepsin B
[3] = target: Procathepsin L (Homo sapiens, UniProt P07711); assay: Inhibition of human cathepsin L
Sequence of Procathepsin L (P07711 whole entry): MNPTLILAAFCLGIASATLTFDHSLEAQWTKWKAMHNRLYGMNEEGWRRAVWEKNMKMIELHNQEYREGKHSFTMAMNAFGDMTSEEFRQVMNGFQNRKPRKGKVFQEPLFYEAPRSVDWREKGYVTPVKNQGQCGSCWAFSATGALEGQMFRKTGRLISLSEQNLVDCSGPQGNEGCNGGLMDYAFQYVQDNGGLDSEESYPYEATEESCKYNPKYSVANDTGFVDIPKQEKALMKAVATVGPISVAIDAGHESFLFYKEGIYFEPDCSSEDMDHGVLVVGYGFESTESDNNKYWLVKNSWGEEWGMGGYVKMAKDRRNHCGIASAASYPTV

[4] = target: Cathepsin S (Homo sapiens, UniProt P25774); assay: Inhibition of human cathepsin S
Sequence of Cathepsin S (P25774 whole entry): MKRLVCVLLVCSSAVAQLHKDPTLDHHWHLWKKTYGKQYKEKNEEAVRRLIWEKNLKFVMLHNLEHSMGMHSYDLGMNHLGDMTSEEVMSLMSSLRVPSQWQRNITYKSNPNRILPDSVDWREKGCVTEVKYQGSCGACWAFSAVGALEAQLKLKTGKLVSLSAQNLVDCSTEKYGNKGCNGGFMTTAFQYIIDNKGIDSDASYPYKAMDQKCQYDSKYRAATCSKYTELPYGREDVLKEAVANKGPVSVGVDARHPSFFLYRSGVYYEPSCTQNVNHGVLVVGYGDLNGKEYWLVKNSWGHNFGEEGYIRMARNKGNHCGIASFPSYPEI

SMILES | IC50 [1] | IC50 [2] | IC50 [3] | IC50 [4]
CC(C)C[C@H](N[C@@H](c1ccc(-c2ccc(S(C)(=O)=O)cc2)cc1)C(F)(F)F)C(=O)N[C@H](Cc1ccccc1)C(N)=O | 6070 nM | – | – | –
CC(C)C[C@H](N[C@@H](c1ccc(-c2ccc(S(C)(=O)=O)cc2)cc1)C(F)(F)F)C(=O)NCC#N | 0.2 nM | – | – | –
CC(C)C[C@H](N[C@@H](c1ccc(-c2ccc(S(C)(=O)=O)cc2)cc1)C(F)(F)F)C(=O)N[C@@H](CS(C)(=O)=O)C(N)=O | 109 nM | – | – | –
CC(C)C[C@H](N[C@@H](c1ccc(-c2ccc(S(C)(=O)=O)cc2)cc1)C(F)(F)F)C(=O)N[C@@H](C)C#N | 0.9 nM | – | – | –
CSCC[C@H](NC(=O)[C@H](CC(C)C)N[C@@H](c1ccc(-c2ccc(S(C)(=O)=O)cc2)cc1)C(F)(F)F)C(=O)NS(C)(=O)=O | 238 nM | – | – | –
CNC(=O)[C@H](CCSC)NC(=O)[C@H](CC(C)C)N[C@@H](c1ccc(-c2ccc(S(C)(=O)=O)cc2)cc1)C(F)(F)F | 67 nM | – | – | –
CSCC[C@H](NC(=O)[C@H](CC(C)C)N[C@@H](c1ccc(-c2ccc(S(C)(=O)=O)cc2)cc1)C(F)(F)F)C(=O)NCC(F)(F)F | 277 nM | – | – | –
CSC[C@H](NC(=O)[C@H](CC(C)C)N[C@@H](c1ccc(-c2ccc(S(C)(=O)=O)cc2)cc1)C(F)(F)F)C(N)=O | 66 nM | – | – | –
COC(=O)[C@H](CCSC)NC(=O)[C@H](CC(C)C)N[C@@H](c1ccc(-c2ccc(S(C)(=O)=O)cc2)cc1)C(F)(F)F | 27 nM | – | – | –
CC(C)C[C@H](N[C@@H](c1ccc(-c2ccc(S(C)(=O)=O)cc2)cc1)C(F)(F)F)C(=O)N[C@@H](Cc1ccccc1)C(N)=O | 10 nM | > 100000 nM | 17000 nM | 66700 nM
CSCC[C@H](NC(=O)[C@H](CC(C)C)N[C@@H](c1ccc(-c2ccc(S(C)(=O)=O)cc2)cc1)C(F)(F)F)C(=O)O | 120 nM | – | – | –
CSCC[C@@H](C#N)NC(=O)[C@H](CC(C)C)N[C@@H](c1ccc(-c2ccc(S(C)(=O)=O)cc2)cc1)C(F)(F)F | 0.2 nM | – | – | –
CSCC[C@H](NC(=O)[C@H](CC(C)C)N[C@@H](c1ccc(-c2ccc(S(C)(=O)=O)cc2)cc1)C(F)(F)F)C(C)=O | 41 nM | – | – | –
CSCC[C@H](NC(=O)[C@H](CC(C)C)N[C@@H](c1ccc(-c2ccc(S(C)(=O)=O)cc2)cc1)C(F)(F)F)C(=O)NCc1ccccc1 | 87 nM | – | – | –
CC(C)C[C@H](N[C@@H](c1ccc(-c2ccc(S(C)(=O)=O)cc2)cc1)C(F)(F)F)C(=O)N[C@@H](C)C(N)=O | 174 nM | – | – | –
CC(C)C[C@H](N[C@@H](c1ccc(-c2ccc(S(C)(=O)=O)cc2)cc1)C(F)(F)F)C(=O)N[C@@H](CCc1ccccc1)C(N)=O | 273 nM | – | – | –
CC(C)C[C@H](N[C@@H](c1ccc(-c2ccc(S(C)(=O)=O)cc2)cc1)C(F)(F)F)C(=O)N[C@@H](CCS(C)(=O)=O)C(N)=O | 151 nM | – | – | –
CSCC[C@H](NC(=O)[C@H](CC(C)C)N[C@@H](c1ccc(-c2ccc(S(C)(=O)=O)cc2)cc1)C(F)(F)F)C(=O)N(C)C | 1050 nM | – | – | –
CSCC[C@H](NC(=O)[C@H](CC(C)C)N[C@@H](c1ccc(-c2ccc(S(C)(=O)=O)cc2)cc1)C(F)(F)F)C(N)=O | 13 nM | > 100000 nM | 55700 nM | 76900 nM
CC(C)C[C@H](N[C@@H](c1ccc(-c2ccc(S(C)(=O)=O)cc2)cc1)C(F)(F)F)C(=O)NCC(N)=O | 238 nM | > 100000 nM | 63100 nM | 41100 nM
CC(C)C[C@H](N[C@@H](c1ccc(-c2ccc(S(C)(=O)=O)cc2)cc1)C(F)(F)F)C(=O)N[C@H](C#N)Cc1ccccc1 | 0.6 nM | – | – | –
